Sampled rows, rich in hits. Any-hit rate of the full collection: about 0.77%.
mIAP activ: activators of mouse IAP, primary screen, biochemical, luminescence, uHTS | intestinal alkaline phosphatase [Mus musculus] | muIAP, CDP-Star luminescence, 30 min; hits give high values; 1 = vehicle-only enzyme signal, 0 = enzyme-free wells | activation factor at 10 µM | 330,000 tested, 0.24% active;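 active = activation factor of at least 2 at 20 µM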
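Assay system: mouse IAP enzyme / Compound: DMSO-dissolved test compounds / Timing: 30 min, room temperature / Measured by: luminescence from enzymatic CDP-Star hydrolysis / Control set: DMSO-only wells, enzyme-free buffer wells as negative control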
mIAP inh: inhibitors of mouse IAP, primary screen, biochemical, luminescence, uHTS | intestinal alkaline phosphatase [Mus musculus] | purified mouse IAP, CDP-Star luminescence, 30 min | inhibition, % at 10 µM | 330,000 tested, 0.2% active;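 active = inhibition of at least 40% at 10 µM in the primary screen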
bIAP inh: bovine intestinal alkaline phosphatase inhibitors, primary screen, selectivity assay for TNAP inhibitor project, biochemical, bovine IAP, CDP-star luminescence; purified bovine IAP, 30 min; inhibition, % at 20 µM; 190,000 tested, under 10 active; AID 1019, 2008;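 active = over 50% inhibition of intestinal alkaline phosphatase at 20 µM in the single-dose screen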
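System: Purified bovine intestinal alkaline phosphatase (IAP) enzyme | Input: IAP diluted 1/65,000,000 in the well | Also added: CDP-star chemiluminescent phosphatase substrate, 30 µM final | Dosing: 20 µM single dose | Times: Enzyme reaction for 30 min at room temperature | Detection: Luminescence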
hIAP block: human IAP inhibitors, primary screen, biochemical, luminescence, uHTS. Intestinal-type alkaline phosphatase (Homo sapiens), P09923. purified IAP, CDP-Star luminescence, 30 min. inhibition, % at 10 µM. 330,000 tested, 0.12% active;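 active = inhibition reaching a set limit with compound at 10 µM in the primary screen, cut at about 35% in these data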
Target sequence (P09923 whole entry, looked up): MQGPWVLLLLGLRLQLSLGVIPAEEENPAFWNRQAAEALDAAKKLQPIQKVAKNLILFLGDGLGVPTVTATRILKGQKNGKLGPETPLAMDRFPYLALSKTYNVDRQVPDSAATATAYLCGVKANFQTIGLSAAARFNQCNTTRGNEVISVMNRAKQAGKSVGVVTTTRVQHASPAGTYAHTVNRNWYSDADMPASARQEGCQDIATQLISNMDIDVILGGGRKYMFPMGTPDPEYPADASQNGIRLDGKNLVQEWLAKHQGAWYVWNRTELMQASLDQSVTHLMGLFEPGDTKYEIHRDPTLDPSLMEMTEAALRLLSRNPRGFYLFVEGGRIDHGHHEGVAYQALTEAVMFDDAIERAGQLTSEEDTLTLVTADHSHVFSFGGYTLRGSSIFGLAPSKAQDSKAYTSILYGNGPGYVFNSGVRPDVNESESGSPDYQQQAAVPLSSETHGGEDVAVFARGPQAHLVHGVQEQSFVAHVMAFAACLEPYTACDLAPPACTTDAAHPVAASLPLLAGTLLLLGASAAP
bIAP activator: bovine intestinal alkaline phosphatase activators, primary screen, biochemical, bovine IAP, CDP-star luminescence; activation factor at 20 µM; 200,000 tested, 0.17% active; purified bovine IAP, 30 min; hits give high values; fold of DMSO-control signal, blank-subtracted; AID 1016, 2008; alkaline phosphatase, intestinal [Bos taurus];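 active = activation factor of 2 or more at 20 µM, a signal rise over negative controls twice the positive control's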
hIAP activ: human IAP activators, primary screen, biochemical, luminescence, uHTS; purified human IAP, CDP-Star luminescence, 30 min; hits give high values; 1 = vehicle-only enzyme, 0 = enzyme-free background; activation factor at 10 µM; 330,000 tested, 0.16% active;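 active = activation factor of the enzyme at least 2-fold when tested at 20 µM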
Large screens that a line does not name were inactive.

Cc1ccc(NC2=NC3(CCCC3)N=C(N)N2)c(C)c1	none
CC(O)c1nc2ccccc2n1C/C=C/c1ccccc1 (centres undefined)	none
CC(C)N1C(=S)SC(C)(C)C1NO (centres undefined)	bIAP activator 2.1
COc1cc(CNCCNC(=O)c2nonc2N)ccc1OCc1ccc(Cl)nc1	none
CCOC(=O)c1cc(-c2ccccc2)n(CC(=O)Nc2cc(OC)cc(OC)c2)c1C	mIAP activ 2.16 (no result: bIAP inh)
CCN(c1ccccc1)S(=O)(=O)c1ccc(Oc2ccc(C(C)=O)cc2OC)nc1	none (no result: bIAP inh, bIAP activator)
FC(F)(F)c1cccc(NC(=S)NCC2COc3ccccc3O2)c1 (centres undefined)	mIAP activ 3.6
Cn1cc(S(=O)(=O)Nc2cccc(F)c2)c(=O)n(C)c1=O	none
CN(CCCS(=O)(=O)[O-])c1ccc(/C=C/c2ccc3ccccc3[n+]2C)cc1	none (no result: bIAP inh, bIAP activator)
COC(=O)CCC(=O)Nc1ccc(Cl)c(Cl)c1	none
C[C@H]1CC[C@@]2(O[C@H](CCO)C[C@H](O)[C@H]2O)O1	none (no result: bIAP inh, bIAP activator)
O=C(N/N=C/c1cc(Br)cc(Br)c1O)c1cccc(S(=O)(=O)N2CCOCC2)c1	mIAP inh 41 (no result: bIAP inh, bIAP activator)
COc1cccc(CNS(=O)(=O)c2cccc(S(=O)(=O)N3CCOCC3)c2)c1	none
CCN(CC)c1nc(OCCNC(=O)Nc2ccccc2)nc(N(CC)CC)n1	mIAP activ 2.48
Cc1cc(OCCCCCn2ccnc2)cc(C)c1Cl	bIAP activator 68
S=C(Nc1ccc(Br)cc1)NC1CCCC1	mIAP activ 2.07
CCCCC(=O)c1ccc(O)cc1	none
CC(=O)Nc1ccc(S(=O)(=O)N2CCN=C2c2ccccc2)cc1	none (no result: bIAP inh, bIAP activator)
O=C(Nc1cccc(Cl)c1)N1CCN2C(=O)c3ccccc3C12c1ccccc1 (centres undefined)	mIAP activ 2.08
CCOC(=O)c1sc(NC(=O)Nc2ccccc2Cl)cc1C	mIAP activ 3.2
CC1CCCCN1C(=O)COC(=O)c1cccc(NS(=O)(=O)c2ccccc2)c1 (centres undefined)	none (no result: bIAP inh, bIAP activator)
C[C@H]1C(c2ccc(F)cc2)=NN(c2ccccc2)[C@@H]1CO	none (no result: bIAP inh, hIAP block, bIAP activator, hIAP activ)
S=c1[nH]nc(-c2ccccc2)n1/N=C/C=C/c1ccco1	mIAP inh 53
COC(=O)c1ccc(C(c2c(C)n(C)n(-c3ccccc3)c2=O)c2c(C)n(C)n(-c3ccccc3)c2=O)cc1	none (no result: bIAP inh, bIAP activator)
O=c1[nH]c2cc(Cl)c([N+](=O)[O-])nc2[nH]1	mIAP inh 54
C[C@H](CO)N1C[C@H](C)[C@@H](CN(C)C(=O)Nc2ccc3c(c2)OCO3)Oc2ccc(NC(=O)Nc3ccc4c(c3)OCO4)cc2C1=O	mIAP activ 2.39 (no result: bIAP inh, bIAP activator)
CC[C@@]1(C(=O)OC)N[C@H](CN(C)C(=O)Nc2ccc(OC)cc2)[C@@H]2C(=O)N(Cc3ccccc3)C(=O)[C@@H]21	none (no result: bIAP inh, bIAP activator)
COc1ccc(C)cc1NC(=O)CCC(=O)Nc1nnc(C2CCCCC2)s1	none (no result: bIAP inh, bIAP activator)
COc1ccc(-c2cc(NCc3ccccn3)n3ncnc3n2)cc1	bIAP activator 7.4
c1ccc(COc2cccc(CN3CCc4ccccc4C3)c2)cc1	none (no result: bIAP inh, bIAP activator)
Cc1ccc(-c2nc(CN3CCCCC3)cc(CN3CCCCC3)c2O)cc1	none
Cc1cc(C(=O)COC(=O)C2=COCCO2)c(C)n1-c1cccc(F)c1	none (no result: bIAP inh, bIAP activator)
c1ccc2c(c1)CCN(c1ncnc3c1[nH]c1ccccc13)C2	bIAP activator 2.1
Cc1cccc2nc(CSc3nc4ccccc4[nH]3)cn12	bIAP activator 2.6
Cc1cc(-c2nn(-c3ccccc3F)cc2CNCCc2cnc[nH]2)c(C)s1	bIAP activator 3
CC(NC(=O)Nc1ccc([N+](=O)[O-])cc1)C(c1ccccc1)N1CCOCC1 (centres undefined)	none
COC(=O)c1ccc(NC(=S)NC2CCCCC2C)cc1 (centres undefined)	mIAP activ 2.6
CCOC(=O)CN1NC2(CCCCC2)NC1=S	mIAP inh 51
COc1ccc(NC(=O)CSc2nc3[nH]ncc3c(=O)[nH]2)c(OC)c1	none (no result: bIAP inh, bIAP activator)
CC(C)(C)c1ccc(OCCNC(=S)Nc2ccccc2)cc1	mIAP activ 2.36
CC(C(=O)NCc1ccco1)n1ccc2cc(S(=O)(=O)N3CCCC3)ccc21 (centres undefined)	none (no result: bIAP inh, bIAP activator)
O=C(CCc1ccccc1Cl)Nc1cccc(S(=O)(=O)N2CCCC2)c1	none (no result: bIAP inh, bIAP activator)
CN(C(=O)CSc1nc2ccccc2[nH]1)C1CCS(=O)(=O)C1 (centres undefined)	none (no result: bIAP inh, bIAP activator)
CC(Cc1cccs1)NC(=O)Nc1ccc(Cl)cc1 (centres undefined)	mIAP activ 2.3
Cc1ccccc1-n1nc2c(c1NC(=O)c1ccc(S(=O)(=O)N(C)C)cc1)CSC2	mIAP inh 45.5
CC(Cc1cccs1)NC(=O)Nc1ccc(Cl)c(Cl)c1 (centres undefined)	mIAP activ 4.01 (no result: bIAP inh)
Nn1c(-c2ccccc2Cl)nnc1-c1ccccc1Cl	bIAP activator 2.6
CN(C)/C=C/c1oc2ccc(O)cc2c1[N+](=O)[O-]	hIAP block 46
O=C(NCCN1CCN(Cc2ccccc2)CC1)Nc1cc(Cl)cc(Cl)c1	mIAP activ 2.02 (no result: bIAP inh, bIAP activator)
CC(C)c1ccc(C(=O)COC(=O)C(O)c2ccccc2)cc1 (centres undefined)	none (no result: bIAP inh, bIAP activator)
Cc1cccc(NC(=O)C2CCN(S(=O)(=O)c3ccc4c(c3)NC(=O)CO4)CC2)c1	none (no result: bIAP inh, bIAP activator)
CCCOC(=O)c1ccc(NC(=O)Oc2ccccc2)cc1	bIAP activator 2.6
Cc1ccccc1NC1=NC2(CCCC2)N=C(N)N1	none
S=C(NCCC(c1ccccc1)c1ccccc1)Nc1ccccc1Cl	mIAP activ 6
O=C(Nc1ccc(Cl)c(C(F)(F)F)c1)NC1CC2CCCC(C1)N2C1CC1 (centres undefined)	mIAP activ 4.4 (no result: bIAP inh, bIAP activator)
O=C(Cc1ccccc1Cl)Nc1cccc(S(=O)(=O)N2CCCCCC2)c1	mIAP activ 2.1 (no result: bIAP inh, bIAP activator)
CCOC(=O)CSc1nc2c(c(=O)[nH]c(=O)n2C)n1CCc1ccccc1	none
O=C(O)c1ccc(NS(=O)(=O)c2ccc3c(c2)C2C=CCC2C(c2ccccc2F)N3)cc1 (centres undefined)	none
CSc1nnc(-c2ccccc2)c(-c2ccccc2)n1	none (no result: bIAP inh, bIAP activator)
CCc1ccc(-c2nc(CN3CCC(C(=O)NCCc4ccc(OC)c(OC)c4)CC3)c(C)o2)cc1	bIAP activator 2.1
CC(C)(C)c1ccc(OCC(=O)Nc2ccc(-c3nc4cccnc4o3)cc2)cc1	bIAP activator 2
CCC(O)(CC)C(=O)NN(C(=O)Nc1csc2c1CCCC2)c1ccccc1	none
